10 molecules from ChEMBL document CHEMBL1121690, “Inhibition of cholesterol side-chain cleavage. 3. 22-azacholesterol analogues bearing aryl-substituted side chains” (J Med Chem, 1981) can be followed below.

Conditions in all cases: cattle
For data set [1], the target named is T1, cholesterol side-chain cleavage cytochrome P450 (mitochondrial) (Bos taurus, UniProt P00189).
T1 sequence (P00189 whole entry): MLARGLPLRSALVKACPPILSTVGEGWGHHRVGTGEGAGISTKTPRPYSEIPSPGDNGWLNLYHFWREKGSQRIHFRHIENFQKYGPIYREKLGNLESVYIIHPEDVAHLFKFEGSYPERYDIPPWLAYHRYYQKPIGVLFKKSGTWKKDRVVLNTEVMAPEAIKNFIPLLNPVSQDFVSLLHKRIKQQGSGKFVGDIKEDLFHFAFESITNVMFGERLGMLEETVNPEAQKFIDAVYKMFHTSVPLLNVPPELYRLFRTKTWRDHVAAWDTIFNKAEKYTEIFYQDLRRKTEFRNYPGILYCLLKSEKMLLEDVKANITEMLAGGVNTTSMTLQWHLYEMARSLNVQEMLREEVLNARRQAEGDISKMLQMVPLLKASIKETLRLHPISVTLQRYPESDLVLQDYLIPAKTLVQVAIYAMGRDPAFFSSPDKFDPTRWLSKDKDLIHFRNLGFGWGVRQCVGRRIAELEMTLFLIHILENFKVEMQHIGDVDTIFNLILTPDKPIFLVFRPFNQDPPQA
Briefly: Percent inhibition of cholesterol side-chain cleavage cytochrome P450 at 0.1 uM in bovine adrenocortical mitochondrial acetone powder preparations. Put shortly:
(§1)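 Inhibitors were dissolved in DMF and added to the incubation mixture before the substrate, at final concentrations of 100 µM or less. Activity was taken from the change in isotope ratios between zero time and 2 h, read by liquid scintillation counting after the isocaproic acid was driven off by heating under vacuum.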

Data set [2] addresses T1, cholesterol side-chain cleavage cytochrome P450 (mitochondrial). Briefly: Percent inhibition of cholesterol side-chain cleavage cytochrome P450 at 10 uM in bovine adrenocortical mitochondrial acetone powder preparations. In a few lines: as §1
Data set [3] has the same target. Briefly: Percent inhibition of cholesterol side-chain cleavage cytochrome P450 at 1 uM in bovine adrenocortical mitochondrial acetone powder preparations. In a few lines: as §1
Data set [4] shares this target. The data set is described as follows: Percent inhibition of cholesterol side-chain cleavage cytochrome P450 at 100 uM in bovine adrenocortical mitochondrial acetone powder preparations. Put shortly:
as §1

Consider `COc1ccc(CC(=O)NC(C)C2CCC3C4CC=C5CC(O)CCC5(C)C4CCC23C)cc1` (centres undefined), for which the inhibition at 0.1 µM in data set [1] came out at 38%.
Take `COc1ccc(CCNC(C)C2CCC3C4CC=C5CC(O)CCC5(C)C4CCC23C)cc1` (centres undefined): the inhibition at 0.1 µM in data set [1] is -6%. Also, the inhibition at 10 µM in data set [2] was found to be 40%.
Turning to `CC(NC(=O)CCc1ccccc1)C1CCC2C3CC=C4CC(O)CCC4(C)C3CCC12C` (centres undefined), in data set [1], the inhibition at 0.1 µM was 19%.
Turning to `CC(NC(=O)c1ccccc1)C1CCC2C3CC=C4CC(O)CCC4(C)C3CCC12C` (centres undefined), the inhibition at 0.1 µM in data set [1] amounted to 9%. Moreover, in data set [3], the inhibition at 1 µM was 53%. Also, the inhibition at 10 µM in data set [2] worked out at 84%. The inhibition at 100 µM in data set [4] worked out at 84%.
With `CC(NC(=O)Cc1ccc(Cl)cc1)C1CCC2C3CC=C4CC(O)CCC4(C)C3CCC12C` (centres undefined), the inhibition at 0.1 µM in data set [1] is 25%.
Take `CC(NC(=O)Cc1cccc(I)c1)C1CCC2C3CC=C4CC(O)CCC4(C)C3CCC12C` (centres undefined): the inhibition at 1 µM in data set [3] is 18%. Also, in data set [2], the inhibition at 10 µM came out at 73%.
Turning to `CC(NC(=O)Cc1ccc([N+](=O)[O-])cc1)C1CCC2C3CC=C4CC(O)CCC4(C)C3CCC12C` (centres undefined), the inhibition at 1 µM in data set [3] was 22%. Moreover, in data set [2], the inhibition at 10 µM was 49%. The inhibition at 100 µM in data set [4] amounted to 39%.
Take `CC(NCCc1ccc(Cl)cc1)C1CCC2C3CC=C4CC(O)CCC4(C)C3CCC12C` (centres undefined): in data set [3], the inhibition at 1 µM worked out at 22%.
`CC(C(=O)NCc1ccccc1)C1CCC2C3CC=C4CC(O)CCC4(C)C3CCC12C` (centres undefined): the inhibition at 10 µM in data set [2] is 31%. The inhibition at 100 µM in data set [4] turned out to be 45%.
`CC(NC(=O)Cc1ccccc1)C1CCC2C3CC=C4CC(O)CCC4(C)C3CCC12C` (centres undefined): in data set [1], the inhibition at 0.1 µM worked out at 28%. Also, the inhibition at 10 µM in data set [2] is 44%.

As a reminder, the inhibition is the drop in the measured response relative to a control, in per cent.
